≈ marks a conversion by molar mass, not a printed value. Calls of active or inactive are those of the source. The calls are words filed in the database; no cut-off is given here.
Columns and labels:
[1] = system: HeLa; assay: Antiproliferative activity against human HeLa cells after 24 and 72 hrs by MTT assay; assay type: functional, cell-based
How it was run: (§1)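 ATCC human cell lines are kept in RPMI, DMEM or McCoy's 5A with 10–15% heat-inactivated FCS at 37 °C and 5% CO2. They are seeded at 1×10^4–1×10^5 cells/mL in 48-well plates and exposed to 0.5, 10, 20 or 40 µM. Viability is read by MTT (590 nm) at 24 and 72 h. Growth is expressed relative to untreated cells and IC50 is fitted, in triplicate.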

[2] = system: MCF7; assay: Induction of necrosis in human MCF7 cells at 20 uM after 48 hrs by Hoechst 33258/propidium iodide staining based phase contrast microscopic analysis; assay type: functional
How it was run: (§2)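 Cells in 48-well plates treated with 0.5, 10, 20 or 40 µM for 24 and 48 h. Values are read at 48 h, 20 µM for test agents and 0.5 µM for controls. Staining is Hoechst 33258/propidium iodide double staining with fluorescence microscopy. Blue nuclei are viable or early-to-mid apoptotic, and pink nuclei are late apoptotic or necrotic. Apoptosis and necrosis are scored from chromatin condensation as % of cells. Cells are grown at 37 °C in 5% CO2 in RPMI, DMEM or McCoy's 5A with 10–15% heat-inactivated FCS.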

[3] = system: Micrococcus luteus; assay: Antimicrobial activity against Micrococcus luteus ATCC 9341 assessed as zone of inhibition at 30 uL for 24 hrs at 30 degC by disk diffusion test; assay type: functional, organism-based
How it was run: (§3)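 Agar well diffusion on Mueller Hinton agar seeded with 0.1 mL broth culture (18–24 h), adjusted to 0.5 McFarland (about 1×10^8 bacteria or 1×10^6 yeast cells/mL). A 6 mm well is filled with 30 µL of compound from a fresh 1000 µg/mL DMSO stock. Plates are held at 30 °C for 24 h and inhibition zone diameter is read in mm.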

[4] = system: Salmonella typhimurium; assay: Antimicrobial activity against Salmonella typhimurium ATCC 14028 assessed as zone of inhibition at 30 uL for 24 hrs at 37 degC by disk diffusion test; assay type: functional, organism-based; conditions: Salmonella enterica subsp. enterica serovar Typhimurium
How it was run: (§4)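 Compound (30 µL of a fresh 1000 µg/mL DMSO stock) goes into a 6 mm well cut in Mueller Hinton agar inoculated with 0.1 mL broth culture adjusted to 0.5 McFarland (about 1×10^8 cells/mL). Plates are incubated 24 h at 37 °C, then zone of inhibition diameter is measured in mm.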

[5] = system: Klebsiella pneumoniae; assay: Antimicrobial activity against Klebsiella pneumoniae ATCC 13882 assessed as zone of inhibition at 30 uL for 24 hrs at 37 degC by disk diffusion test; assay type: functional, organism-based; how it was run: as §4
[6] = system: Bacillus cereus; assay: Antimicrobial activity against Bacillus cereus ATCC 11778 for 24 hrs by microdillution method; assay type: functional; conditions: ATCC 11778, 24 h
How it was run: (§5)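 Broth microdilution. Compound is dissolved in DMSO (2 mg/mL) and diluted in Mueller Hinton broth as two-fold serial dilutions from 256 to 0.125 µg/mL. Bacteria are pre-grown in nutrient broth at 30 °C, and the final inoculum is about 10^6 cfu/mL. Tests are incubated 37 °C for 24 h. MIC is the lowest concentration giving complete inhibition. Streptomycin is the positive control.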

[7] = system: HL-60; assay: Antiproliferative activity against human HL60 cells after 24 and 72 hrs by MTT assay; assay type: functional, cell-based; how it was run: as §1
[8] = system: SAOS-2; assay: Induction of necrosis in human Saos2 cells at 20 uM after 48 hrs by Hoechst 33258/propidium iodide staining based […] microscopic analysis; assay type: functional; how it was run: as §2
[9] = system: MCF7; assay: Antiproliferative activity against human MCF7 cells after 24 and 72 hrs by MTT assay; assay type: functional, cell-based; how it was run: as §1
[10] = system: HeLa; assay: Induction of necrosis in human HeLa cells at 20 uM after 48 hrs by Hoechst 33258/propidium iodide staining based phase contrast microscopic analysis; assay type: functional; how it was run: as §2
[11] = Antiproliferative activity against human Saos2 cells after 24 and 72 hrs by MTT assay; assay type: functional, cell-based; conditions: SAOS-2; how it was run: as §1
[12] = system: Escherichia coli; assay: Antimicrobial activity against Escherichia coli ATCC 25922 assessed as zone of inhibition at 30 uL for 24 hrs at 37 degC by disk diffusion test; assay type: functional, organism-based; how it was run: as §4
[13] = system: Caco-2; assay: Induction of necrosis in human Caco2 cells at 20 uM after 48 hrs by Hoechst 33258/propidium iodide staining based phase contrast microscopic analysis; assay type: functional; how it was run: as §2
[14] = system: MCF7; assay: Induction of apoptosis in human MCF7 cells at 20 uM after 48 hrs by Hoechst 33258/propidium iodide staining based phase contrast microscopic analysis; assay type: functional; how it was run: as §2
[15] = system: Nakaseomyces glabratus; assay: Antimicrobial activity against Candida glabrata assessed as zone of inhibition at 30 uL for 24 hrs at 30 degC by disk diffusion test; assay type: functional, organism-based; how it was run: as §3
[16] = system: Cyberlindnera jadinii; assay: Antimicrobial activity against Candida utilis ATCC 9950 assessed as zone of inhibition at 30 uL for 24 hrs at 30 degC by disk diffusion test; assay type: functional, organism-based; how it was run: as §3
[17] = system: Candida tropicalis; assay: Antimicrobial activity against Candida tropicalis assessed as zone of inhibition at 30 uL for 24 hrs at 30 degC by disk diffusion test; assay type: functional, organism-based; how it was run: as §3
[18] = system: HL-60; assay: Induction of apoptosis in human HL60 cells at 20 uM after 48 hrs by Hoechst 33258/propidium iodide staining based phase contrast microscopic analysis; assay type: functional; how it was run: as §2
[19] = system: Staphylococcus aureus; assay: Antimicrobial activity against Staphylococcus aureus ATCC 25923 assessed as zone of inhibition at 30 uL for 24 hrs at 37 degC by disk diffusion test; assay type: functional, organism-based; how it was run: as §4
[20] = system: HT-29; assay: Antiproliferative activity against human HT-29 cells after 24 and 72 hrs by MTT assay; assay type: functional, cell-based; how it was run: as §1
[21] = system: HeLa; assay: Induction of apoptosis in human HeLa cells at 20 uM after 48 hrs by Hoechst 33258/propidium iodide staining based phase contrast microscopic analysis; assay type: functional; how it was run: as §2
[22] = system: Bacillus subtilis; assay: Antimicrobial activity against Bacillus subtilis ATCC 6633 assessed as zone of inhibition at 30 uL for 24 hrs at 30 degC by disk diffusion test; assay type: functional; how it was run: as §3
[23] = system: HT-29; assay: Induction of necrosis in human HT-29 cells at 20 uM after 48 hrs by Hoechst 33258/propidium iodide staining based phase contrast microscopic analysis; assay type: functional; how it was run: as §2
[24] = system: Staphylococcus epidermidis; assay: Antimicrobial activity against Staphylococcus epidermidis ATCC 12228 assessed as zone of inhibition at 30 uL for 24 hrs at 37 degC by disk diffusion test; assay type: functional, organism-based; how it was run: as §4
[25] = system: Saccharomyces cerevisiae; assay: Antimicrobial activity against Saccharomyces cerevisiae ATCC 9763 assessed as zone of inhibition at 30 uL for 24 hrs at 30 degC by disk diffusion test; assay type: functional, organism-based; how it was run: as §3
[26] = system: Bacillus thuringiensis; assay: Antimicrobial activity against Bacillus thuringiensis assessed as zone of inhibition at 30 uL for 24 hrs at 30 degC by disk diffusion test; assay type: functional; how it was run: as §3
[27] = system: Candida albicans; assay: Antimicrobial activity against Candida albicans ATCC 10231 assessed as zone of inhibition at 30 uL for 24 hrs at 30 degC by disk diffusion test; assay type: functional, organism-based; how it was run: as §3
[28] = system: HL-60; assay: Induction of necrosis in human HL60 cells at 20 uM after 48 hrs by Hoechst 33258/propidium iodide staining based phase contrast microscopic analysis; assay type: functional; how it was run: as §2
[29] = system: Caco-2; assay: Induction of apoptosis in human Caco2 cells at 20 uM after 48 hrs by Hoechst 33258/propidium iodide staining based phase contrast microscopic analysis; assay type: functional; how it was run: as §2
[30] = system: Pseudomonas aeruginosa; assay: Antimicrobial activity against Pseudomonas aeruginosa ATCC 35032 assessed as zone of inhibition at 30 uL for 24 hrs at 37 degC by disk diffusion test; assay type: functional, organism-based; how it was run: as §4
[31] = system: Bacillus thuringiensis; assay: Antimicrobial activity against Bacillus thuringiensis for 24 hrs by microdillution method; assay type: functional; how it was run: as §5
[32] = system: Proteus vulgaris; assay: Antimicrobial activity against Proteus vulgaris ATCC 33420 assessed as zone of inhibition at 30 uL for 24 hrs at 37 degC by disk diffusion test; assay type: functional, organism-based; how it was run: as §4
[33] = system: Enterococcus faecalis; assay: Antimicrobial activity against Enterococcus faecalis ATCC 29212 assessed as zone of inhibition at 30 uL for 24 hrs at 37 degC by disk diffusion test; assay type: functional, organism-based; how it was run: as §4
[34] = system: SAOS-2; assay: Induction of apoptosis in human Saos2 cells at 20 uM after 48 hrs by Hoechst 33258/propidium iodide staining based phase contrast microscopic analysis; assay type: functional; how it was run: as §2
[35] = system: Bacillus cereus; assay: Antimicrobial activity against Bacillus cereus ATCC 11778 assessed as zone of inhibition at 30 uL for 24 hrs at 30 degC by disk diffusion test; assay type: functional; how it was run: as §3
[36] = system: Bacillus subtilis; assay: Antimicrobial activity against Bacillus subtilis ATCC 6633 for 24 hrs by microdillution method; assay type: functional; conditions: ATCC 6633, 24 h; how it was run: as §5
[37] = system: HT-29; assay: Induction of apoptosis in human HT-29 cells at 20 uM after 48 hrs by Hoechst 33258/propidium iodide staining based phase contrast microscopic analysis; assay type: functional; how it was run: as §2
[38] = system: Caco-2; assay: Antiproliferative activity against human Caco2 cells after 24 and 72 hrs by MTT assay; assay type: functional, cell-based; how it was run: as §1

IC50 [1]: 8.71 µM | MIC [6]: 128 µg/mL (≈ 264 µM) | IC50 [7]: 3.9 µM | IC50 [9]: 7.5 µM | IC50 [20]: 10.9 µM | MIC [31]: 128 µg/mL (≈ 264 µM) | MIC [36]: 64 µg/mL (≈ 132 µM) | IC50 [38]: 28.1 µM
Structure (SMILES): CC1(C)CC[C@]2(C(=O)O)CC[C@]3(C)C(=CC[C@@H]4[C@@]5(C)CC[C@H](O)[C@@](C)(/C=N/O)[C@@H]5CC[C@]43C)[C@@H]2C1
Activity [2]: 4% | diameter of the inhibition zone (DIZ) [3]: inactive | diameter of the inhibition zone (DIZ) [4]: inactive | diameter of the inhibition zone (DIZ) [5]: inactive | Activity [8]: 3% | Activity [10]: 3% | IC50 [11]: 7.93 µM | diameter of the inhibition zone (DIZ) [12]: inactive | Activity [13]: 3% | Activity [14]: 26% | diameter of the inhibition zone (DIZ) [15]: inactive | diameter of the inhibition zone (DIZ) [16]: inactive | diameter of the inhibition zone (DIZ) [17]: inactive | Activity [18]: 30% | diameter of the inhibition zone (DIZ) [19]: inactive | Activity [21]: 26% | diameter of the inhibition zone (DIZ) [22]: 11 mm | Activity [23]: 0.7% | diameter of the inhibition zone (DIZ) [24]: inactive | diameter of the inhibition zone (DIZ) [25]: inactive | diameter of the inhibition zone (DIZ) [26]: 10 mm | diameter of the inhibition zone (DIZ) [27]: inactive | Activity [28]: 3% | Activity [29]: 23% | diameter of the inhibition zone (DIZ) [30]: inactive | diameter of the inhibition zone (DIZ) [32]: inactive | diameter of the inhibition zone (DIZ) [33]: inactive | Activity [34]: 27% | diameter of the inhibition zone (DIZ) [35]: 9 mm | Activity [37]: 27%
